# Measured values from paper PMC7069794 (Hepatology (Baltimore, Md.), 2020).
# B1: human α-defensin 5 (peptide, UniProt Q01523 20-94, looked up)
# Defensin alpha 5: ESLQERADEATTQKQSGEDNQDLAISFAGNGLSALRTSGSQARATCYCRTGRCATRESLSGVCEISGRLYRLCCR
# modifications: Defensin-5
# B2: HD5red: reduced form of HD5 (peptide, UniProt Q01523 20-94, looked up)
# Defensin alpha 5: B1 Defensin alpha 5
# modifications: Defensin-5 reduced form
# Assays:
# [1] = system: Paneth cells / intestinal crypts of WT mice; assay: acute zinc deprivation by dithizone in mice; assay type: in vivo; conditions: dithizone 75 mg/kg i.p., 6 h
# Summary of the method: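 Male WT mice received dithizone at 75 mg/kg i.p., and intestines were collected 6 h later. Small-intestinal crypts were isolated for imaging and bacterial killing, and ileal Defa5 and Lyz1 mRNA was measured relative to untreated mice, n=6. Data are mean±SD, compared by t-test, rank-sum or ANOVA as appropriate (P<0.05).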
# [2] = system: released crypt components (mainly AMPs) of isolated mouse crypts; assay type: cell-based, mice; conditions: 10 μmol/L carbamyl choline, then 2 μmol/L TPEN for 30 min; n=6
# Summary of the method: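 Crypts isolated from male WT mouse small intestine were treated with 10 μmol/L carbamyl choline to induce granule release. Released material was then exposed to 2 μmol/L TPEN for 30 min for zinc chelation, and its bactericidal activity was measured, n=6. Data are mean±SD.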
# [3] = system: E. coli ML35; assay: E. coli ML35 killing of HD5 with or without zinc determined by flow cytometry; assay type: cell-based; conditions: n=6; for bactericidal activity: oxidized and reduced forms of HD5, without zinc
# [4] = system: Hepa1c1c7 mouse hepatoma cells; assay type: cell-based; conditions: LPS 100 ng/mL, 6 h; n=3
# [5] = system: pair-fed and alcohol-fed mice; assay: LPS injection 4 hours before finishing chronic feeding in mice; assay type: in vivo; conditions: LPS 4 mg/kg i.p., n=6
# Summary of the method: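 Male mice, 12 weeks old, were fed ethanol-containing Lieber-DeCarli liquid diet (alcohol-fed) or isocaloric control liquid diet (pair-fed) for 8 wk. A single LPS dose of 4 mg/kg was given i.p. 4 h before the end of feeding. Read-out was relative hepatic Lcn2 and Cxcl1 mRNA, n=6. Data are mean±SD, compared by t-test or one-way ANOVA with Newman-Keuls post hoc test (P<0.05).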
# [6] = system: pepsin; assay type: in vitro ADME
# [7] = system: alcohol-fed mice; assay type: in vivo
# [8] = system: mice; conditions: cited from earlier work
# [9] = overnight incubation of HD5red with or without zinc, nUHPLC-MS; assay type: physicochemical
molecule,measurement,setting,value
"S=C(N=Nc1ccccc1)NNc1ccccc1 [Dithizone, dithizone]",PC degranulation,[1],rapid PC degranulation
same,crypt bacterial killing,[1]; n=6,impaired
same,expression of Defa5 and Lyz1,"[1]; ileal mRNA, n=6",reduced
"c1ccc(CN(CCN(Cc2ccccn2)Cc2ccccn2)Cc2ccccn2)nc1 [TPEN, N,N,N′,N′-Tetrakis(2-pyridylmethyl)ethylenediamine]",bacterial killing of released crypt components after zinc chelation,[2],impaired bacterial killing
"[Zn] [Zinc, zinc]","bacterial viability, zinc alone",[3]; zinc without HD5,did not affect bacterial viability
lipopolysaccharide [LPS],Lcn2 and Cxcl1 expressions in Hepa1c1c7 hepatocytes,[4],directly stimulated
same,hepatic Cxcl1 expression in AF mice in response to LPS,[5]; alcohol-fed mice,did not further alter
same,hepatic Lcn2 in AF mice in response to LPS,[5]; alcohol-fed mice,only mildly upregulated
same,hepatic Lcn2 and Cxcl1 in PF mice in response to LPS,[5]; pair-fed mice,dramatically upregulated
B1,intact HD5 that bypassed gastric digestion,[6],75%
same,"intestinal structural changes (slight villous blunting), H&E staining",[7]; AF+HD5 group vs AF group (Fig. S11),improved
same,Verrucomicrobiaceae abundance in cecal contents,"[7]; AF+HD5 mice, mean±SD, AF mice 2.03±0.69%, P<0.001, n=8",20.39±5.29%
same,plasma ALT levels,"[7]; AF+HD5 vs AF, n=8",decreased
same,"A. muciniphila abundance, PCR analysis","[7]; cecal contents, AF+HD5 vs AF, n=4",significantly enriched
same,expression of intestinal Il22,"[7]; ileal mRNA, AF+HD5 vs AF",notably augmented
same,"levels of inflammatory cytokines/chemokines, including Ip10, Tnfa, and Mip2","[7]; ileal mRNA, AF+HD5 vs AF",lowered
same,"expression of ileal α-defensins, including Defa4, Defa20 and Defa21","[7]; ileal mRNA, AF+HD5 vs AF, n=6",upregulated
same,alcohol-impaired distribution of ZO-1 and claudin-1,"[7]; ileum, IF staining and Western blot, n=3",reversed
same,"alcohol-induced Lcn2 and Cxcl1 elevation, macrophage activation, and immune cell infiltration","[7]; liver, mRNA n=6, IHC/IF n=3",reduced
same,plasma ethanol levels and protein levels of CYP2E1 and ALDH2,"[7]; mouse, in vivo",remained the same
same,"PAMP translocation, including endotoxemia and increased hepatic bacterial DNAs","[7]; plasma endotoxin, hepatic 16S rRNAs, n=8",effectively reversed
same,antibacterial function of both forms of HD5 with zinc,"[3]; HD5 oxidized and reduced forms, with zinc vs without",significantly improved
same,bactericidal activity,[3],effectively killed bacteria
same,intestinal injury caused by alcohol and colitis,[8],attenuated
same,Akkermensia sp. in mice,[8]; without decreasing microbial diversity,increased
B2,redox state of HD5red after overnight incubation in the absence of zinc,[9]; no zinc,all became oxidized
same,redox state of HD5red after overnight incubation with zinc,[9]; with zinc,a majority of HD5 remained in reduced forms
same,bactericidal activity,[3],more potent
